Molecules are shown by their SMILES. ≈ marks a conversion by molar mass, not a printed value.

For orientation: MIC means the smallest concentration in the dilution series that meets the test's criterion for growth inhibition. Higher therefore signals a need for much substance.

What all share (type): functional
Assay [1] relates to Candida albicans. As to the kind of experiment: Antifungal activity against Candida albicans at 5 mg/ml after 24 to 48 hrs by agar diffusion technique. The note with it: read-out: IZ. In outline: (§1)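 Clinical fungal or yeast isolates were seeded on malt extract agar (pH 5.4). 1 cm holes received 100 of test solution at 5 mg/ml in DMSO, with DMSO control holes and griseofulvin as the standard. Plates sat 1 h at 4 °C, then were incubated at 28 °C. Zone diameters were measured at 24–48 h.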
Background: In agar diffusion tests the substance spreads into inoculated agar from a disc or well.

The subject of assay [2] is Pseudomonas aeruginosa. As to the kind of experiment: Ratio of compound to amoxicilline activity against Pseudomonas aeruginosa at 5 mg/ml after 24 to 48 hrs by agar diffusion technique.
The test system of assay [3] is Staphylococcus aureus. As to the kind of experiment: Antibacterial activity against Staphylococcus aureus at 5 mg/ml after 24 to 48 hrs by agar diffusion technique. Conditions: read-out: IZ. In a few lines:
(§2)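 Hole-plate diffusion on nutrient agar (pH 6.2) seeded with clinical bacterial isolates. 1 cm wells were filled with 100 of a 5 mg/ml DMSO solution, with DMSO-only control wells and amoxicilline as the reference. Plates were held at 4 °C for 1 h, then incubated at 37 °C. Inhibition zone diameter was read after 24–48 h.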

Assay [4] concerns Syncephalastrum racemosum. Description: Ratio of compound to grisofulvin activity against Syncephalastrum racemosum at 5 mg/ml after 24 to 48 hrs by agar diffusion technique.
The subject of assay [5] is Aspergillus fumigatus. Description: Ratio of compound to grisofulvin activity against Aspergillus fumigatus at 5 mg/ml after 24 to 48 hrs by agar diffusion technique.
The subject of assay [6] is Escherichia coli. Description: Ratio of compound to amoxicilline activity against Escherichia coli at 5 mg/ml after 24 to 48 hrs by agar diffusion technique.
For assay [7], the system named is Bacillus subtilis. Description: Ratio of compound to amoxicilline activity against Bacillus subtilis at 5 mg/ml after 24 to 48 hrs by agar diffusion technique.
For assay [8], the system named is Escherichia coli. As to the kind of experiment: Antibacterial activity against Escherichia coli at 5 mg/ml after 24 to 48 hrs by agar diffusion technique. Conditions: read-out: IZ. In outline:
as §2

Assay [9] has as its system Bacillus subtilis. Description: Antibacterial activity against Bacillus subtilis at 5 mg/ml after 24 to 48 hrs by agar diffusion technique. The note with it: read-out: IZ. In a few lines: as §2
Assay [10] relates to Candida albicans. As to the kind of experiment: Ratio of compound to grisofulvin activity against Candida albicans at 5 mg/ml after 24 to 48 hrs by agar diffusion technique.
Assay [11] concerns Staphylococcus aureus. Description: Ratio of compound to amoxicilline activity against Staphylococcus aureus at 5 mg/ml after 24 to 48 hrs by agar diffusion technique.
The test system of assay [12] is Geotrichum candidum. Description: Ratio of compound to grisofulvin activity against Geotrichum candidum at 5 mg/ml after 24 to 48 hrs by agar diffusion technique.
Assay [13] relates to Syncephalastrum racemosum. As to the kind of experiment: Antifungal activity against Syncephalastrum racemosum at 5 mg/ml after 24 to 48 hrs by agar diffusion technique. The note with it: read-out: IZ. In outline: as §1
Assay [14] deals with Aspergillus fumigatus. As to the kind of experiment: Antifungal activity against Aspergillus fumigatus at 5 mg/ml after 24 to 48 hrs by agar diffusion technique. Conditions: read-out: IZ. In outline:
as §1

Assay [15] has as its system Staphylococcus aureus. As to the kind of experiment: Antibacterial activity against Staphylococcus aureus after 24 to 48 hrs by serial dilution technique. In outline:
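MIC by serial dilution: DMSO solutions started at a maximum of 500 and were diluted twofold in succession. Each dilution was inoculated with the test organism, and inhibition zones were measured by agar diffusion.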

For assay [16], the system named is Geotrichum candidum. As to the kind of experiment: Antifungal activity against Geotrichum candidum at 5 mg/ml after 24 to 48 hrs by agar diffusion technique. Conditions: read-out: IZ. In outline: as §1
In assay [17] the test system is Pseudomonas aeruginosa. As to the kind of experiment: Antibacterial activity against Pseudomonas aeruginosa at 5 mg/ml after 24 to 48 hrs by agar diffusion technique. Conditions: read-out: IZ. In outline: as §2

Regarding `CC(=N\NC(=O)c1oc2ccccc2c1C)/C(=N/Nc1ccc([N+](=O)[O-])cc1)S(=O)(=O)c1ccccc1`, the zone of inhibition at 5000 µg/mL in [1] turned out to be 15 mm; in [3], 8 mm; in assay [8] it was 6 mm; in assay [9], 10 mm. Besides, the Ratio in [2] is 0; in [4], 0; in [5], 0; in assay [6] it was 0.21; in [7] it was 0.42; in assay [10] it was 1.5. Further, the Ratio in assay [11] was found to be 0.27; in assay [12], 0.
`Cc1c(C(=O)N/N=C(/C=C/c2ccc(Cl)cc2)C(=N/Nc2ccc(Br)cc2)\N2CCCCC2)oc2ccccc12`: the zone of inhibition at 5000 µg/mL came out at 14 mm in assay [1]; 20 mm in assay [13]; 10 mm in assay [3]; 10 mm in assay [8]; 16 mm in assay [9]. The Ratio in assay [2] is 0; in assay [4] it was 1.05; in assay [5] it was 0; in assay [6], 0.36; in assay [7], 0.67; in assay [10], 1.4. Also, the Ratio in assay [11] is recorded as 0.33; in assay [12], 0.
`CC(=N\NC(=O)c1oc2ccccc2c1C)/C(Cl)=N/Nc1ccccc1`: the zone of inhibition at 5000 µg/mL in assay [1] was 6 mm. Further, the Ratio in [2] is reported as 0; in assay [4], 0; in assay [5], 0; in assay [6], 0; in [7], 0; in assay [10], 0.6. Besides, the Ratio in assay [11] and in [12] was 0 throughout.
As to `CC(=N\NC(=O)c1oc2ccccc2c1C)/C(=N/Nc1ccc([N+](=O)[O-])cc1)NO`, the zone of inhibition at 5000 µg/mL in assay [1] was 9 mm; in assay [13], 20 mm. Also, the Ratio in [2] is recorded as 0; in assay [4], 1.05; in [5], 0; in assay [6], 0; in assay [7] it was 0; in assay [10] it was 0.9. In addition, the Ratio in assay [11] and in [12] was 0 in each case.
For the compound `CC(=N\NC(=O)c1oc2ccccc2c1C)/C(=N/Nc1ccccc1)N1CCCCC1`, the zone of inhibition at 5000 µg/mL in [1] worked out at 14 mm; in assay [13], 16 mm; in assay [3] it was 15 mm; in assay [14] it was 28 mm; in [8], 17 mm. Moreover, the Ratio in [2] worked out at 0; in [4], 0.84; in [5], 1.12; in assay [6] it was 0.61; in [7], 0; in [10], 1.4. The figures for the Ratio in assay [11] and in [12] were 0.5 and 0, respectively.
`Cc1c(C(=O)N/N=C(/C=C/c2ccccc2)C(=N/Nc2ccccc2)\N2CCCCC2)oc2ccccc12`: the zone of inhibition at 5000 µg/mL in assay [1] stood at 15 mm; in assay [13], 19 mm; in [3], 16 mm; in [14], 21 mm; in assay [8], 14 mm; in [9], 15 mm. Further, the Ratio in [2] was 0; in assay [4], 1; in assay [5] it was 0.84; in assay [6], 0.5; in [7], 0.63; in [10], 1.5. For the same compound, the values for the Ratio in assay [11] and in [12] were 0.53 and 0, respectively.
Regarding `Cc1c(C(=O)N/N=C(/C=C/c2ccccc2)C(=N/Nc2ccc([N+](=O)[O-])cc2)\N2CCCCC2)oc2ccccc12`, the zone of inhibition at 5000 µg/mL in assay [1] amounted to 17 mm; in assay [13], 21 mm; in assay [8] it was 8 mm. Also, the Ratio in assay [2] turned out to be 0; in assay [4], 1.1; in assay [5], 0; in assay [6] it was 0.29; in assay [7], 0; in [10] it was 1.7. The Ratio in assay [11] and in assay [12] was 0 in each case.
As to `Cc1c(C(=O)N/N=C/C=C/c2ccccc2)oc2ccccc12`, the figures for the zone of inhibition at 5000 µg/mL in [1] and in assay [9] were 5 mm and 8 mm, respectively. Further, the Ratio turned out to be 0 in assay [2]; 0 in assay [4]; 0 in assay [5]; 0 in [6]; 0.33 in [7]; 0.5 in assay [10]. Besides, the Ratio in [11] and in assay [12] was 0 throughout.
For the compound `CC1(C)S[C@@H]2[C@H](NC(=O)[C@H](N)c3ccc(O)cc3)C(=O)N2[C@H]1C(=O)O` [AMOXICILLIN], the zone of inhibition at 5000 µg/mL in assay [1] was found to be 10 mm; in assay [13], 19 mm; in assay [3], 30 mm; in [14] it was 25 mm; in assay [8] it was 28 mm; in assay [9] it was 24 mm. Besides, the zone of inhibition at 5000 µg/mL in [16] came out at 10 mm; in assay [17], 20 mm. Besides, the Ratio in assay [2], in assay [4], in [5], in assay [6], in assay [7] and in assay [10] was 1 each time. The Ratio in [11] and in [12] was 1 throughout. The minimal inhibitory concentration (MIC) in assay [15] was determined as 50 µg/mL (≈ 137 µM).
With `COc1ccc(N/N=C(Cl)/C(C)=N/NC(=O)c2oc3ccccc3c2C)cc1`, the zone of inhibition at 5000 µg/mL in [1] is 10 mm. Moreover, the Ratio was found to be 0 in [2]; 0 in assay [4]; 0 in [5]; 0 in assay [6]; 0 in assay [7]; 1 in assay [10]. Besides, the Ratio in assay [11] and in [12] was 0 in each case.
Turning to `CC(=N\NC(=O)c1oc2ccccc2c1C)/C(Cl)=N/Nc1ccc([N+](=O)[O-])cc1`, the zone of inhibition at 5000 µg/mL was found to be 12 mm in assay [1]; 12 mm in assay [3]; 14 mm in assay [14]; 10 mm in [8]; 6 mm in assay [9]; 5 mm in assay [16]. Further, in assay [17], the zone of inhibition at 5000 µg/mL was 5 mm. For the same compound, the Ratio in assay [2] was determined as 0.25; in assay [4] it was 0; in assay [5], 0.56; in assay [6], 0.36; in [7], 0.25; in assay [10], 1.2. Also, the Ratio in assay [11] was found to be 0.4; in [12], 0.5.
On to `C/C=N/NC(=O)c1oc2ccccc2c1C`, for which the values for the zone of inhibition at 5000 µg/mL in [1], in assay [3] and in assay [8] were 8 mm, 16 mm and 20 mm, respectively. The Ratio in assay [2] is reported as 0; in assay [4], 0; in [5] it was 0; in assay [6], 0.71; in [7] it was 0; in assay [10], 0.8. Moreover, the Ratio is listed as 0.53 in assay [11] and 0 in [12].
`CC(=N\NC(=O)c1oc2ccccc2c1C)/C(Cl)=N/Nc1ccc(C)cc1`: the zone of inhibition at 5000 µg/mL in assay [1] was 6 mm; in assay [9] it was 7 mm. For the same compound, the Ratio in assay [2] was found to be 0; in assay [4], 0; in assay [5], 0; in [6] it was 0; in assay [7], 0.29; in [10] it was 0.6. Moreover, the Ratio in [11] and in assay [12] was 0 each time.
For the compound `CC(=N\NC(=O)c1oc2ccccc2c1C)/C(Cl)=N/Nc1ccc(Br)cc1`, the zone of inhibition at 5000 µg/mL in [1] is 10 mm; in assay [13], 5 mm; in [9] it was 9 mm. The Ratio in assay [2] was 0; in assay [4], 0.26; in assay [5], 0; in assay [6], 0; in assay [7], 0.38; in assay [10], 1. The Ratio in assay [11] and in assay [12] was 0 each time.

The values are drawn from ChEMBL document CHEMBL1154310, “Stereoselective synthesis and antimicrobial activity of benzofuran-based (1E)-1-(piperidin-1-yl)-N2-arylamidrazones” (2009).
